Experimental data published in ChEMBL document CHEMBL1165950, “Design and synthesis of new potent anticancer pyrazoles with high FLT3 kinase inhibitory selectivity” (Bioorg Med Chem, 2010).

How the values were obtained:
Type in all cases: functional
[1] = system: KM12; test: Cytotoxicity against human KM12 cells assessed as cell growth at 10 uM after 48 hrs by sulforhodamine B assay; conditions: KM12, 48 h, read-out: Activity
[2] = system: NCI-H226; test: Cytotoxicity against human NCI-H226 cells assessed as cell growth at 10 uM; conditions: read-out: Activity
Procedure, shortened: (§1)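 NCI-60 screen: cells grown in RPMI 1640 with 5% FBS and 2 mM L-glutamine, plated at 5000–40,000 cells/well according to doubling time, and preincubated 24 h at 37 °C, 5% CO2. The single 10 µM dose (DMSO stock) was added, then incubated 48 h. Cells were TCA-fixed and stained with 0.4% SRB, read at 515 nm, and growth % calculated against time-zero and control plates.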

[3] = system: A549; test: Cytotoxicity against human A549 cells assessed as cell growth at 1 uM after 48 hrs by sulforhodamine B assay; conditions: A549, 48 h, read-out: Activity
Procedure, shortened: (§2)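 NCI-60 five-dose screen. Cells were grown in RPMI 1640 with 5% FBS and 2 mM L-glutamine, plated at 5000–40,000 cells/well and preincubated for 24 h. Time-zero plates were TCA-fixed. DMSO-solubilized drug was added at five concentrations (10-fold or ½-log serial dilutions) for 48 h at 37 °C, 5% CO2. Cells were TCA-fixed, stained with 0.4% SRB and read at 515 nm. Percent growth used time-zero, control and test absorbances.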

[4] = system: LOX IMVI; test: Cytotoxicity against human LOXIMVI cells assessed as cell growth at 10 uM after 48 hrs by sulforhodamine B assay; conditions: read-out: Activity
[5] = system: UACC-257; test: Growth inhibition of human UACC257 cells after 48 hrs by sulforhodamine B assay; conditions: UACC-257, 48 h; for CC50: read-out: LC50 (the source's name)
Procedure, shortened: (§3)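 NCI 60-cell screen, five-dose mode. Cells grown in RPMI 1640 with 5% FBS and 2 mM L-glutamine and plated at 5000-40,000 cells/well according to doubling time. After 24 h preincubation, a Tz plate was TCA-fixed. Five concentrations (10-fold or 1/2 log dilutions) were applied for 48 h at 37 °C. SRB staining read at 515 nm. IC50 taken from [(Ti-Tz)/(C-Tz)]×100 = 50.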

[6] = system: OVCAR-8; test: Cytotoxicity against human OVCAR8 cells assessed as cell growth at 10 uM; conditions: read-out: Activity; procedure, shortened: as §1
[7] = system: KM12; test: Cytotoxicity against human KM12 cells assessed as cell growth at 1 uM after 48 hrs by sulforhodamine B assay; conditions: KM12, 48 h, read-out: Activity
[8] = system: IGROV-1; test: Growth inhibition of human IGROV1 cells after 48 hrs by sulforhodamine B assay; conditions: IGROV-1, 48 h; for CC50: read-out: LC50 (the source's name); procedure, shortened: as §3
[9] = system: M14; test: Cytotoxicity against human M14 cells assessed as cell growth at 100 nM after 48 hrs by sulforhodamine B assay; conditions: M14, 48 h, read-out: Activity
[10] = system: OVCAR-4; test: Growth inhibition of human OVCAR4 cells after 48 hrs by sulforhodamine B assay; conditions: OVCAR-4, 48 h; for CC50: read-out: LC50 (the source's name); procedure, shortened: as §3
[11] = system: IGROV-1; test: Cytotoxicity against human IGROV1 cells assessed as cell growth at 0.001 uM after 48 hrs by sulforhodamine B assay; conditions: IGROV-1, 48 h, read-out: Activity
[12] = system: SNB-75; test: Cytotoxicity against human SNB75 cells assessed as cell growth at 100 nM after 48 hrs by sulforhodamine B assay; conditions: SNB-75, 48 h, read-out: Activity
[13] = system: SK-MEL-5; test: Cytotoxicity against human SK-MEL-5 cells assessed as cell growth at 100 nM after 48 hrs by sulforhodamine B assay; conditions: SK-MEL-5, 48 h, read-out: Activity
[14] = system: OVCAR-4; test: Cytotoxicity against human OVCAR4 cells assessed as cell growth at 0.001 uM after 48 hrs by sulforhodamine B assay; conditions: OVCAR-4, 48 h, read-out: Activity
[15] = system: EKVX; test: Cytotoxicity against human EKVX cells assessed as cell growth at 0.01 uM after 48 hrs by sulforhodamine B assay; conditions: read-out: Activity
[16] = system: DU-145; test: Growth inhibition of human DU145 cells after 48 hrs by sulforhodamine B assay; conditions: DU-145, 48 h
Procedure, shortened: (§4)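 NCI five-dose SRB assay in RPMI 1640 with 5% FBS and 2 mM L-glutamine. Cells were preincubated 24 h, then exposed 48 h at 37 °C to five concentrations (10-fold or half-log serial dilutions from DMSO stocks). TCA fixation, SRB staining, and absorbance at 515 nm followed. IC50 was taken where [(Ti−Tz)/(C−Tz)]×100 = 50, with Tz as time-zero cell density.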

[17] = system: Malme-3M; test: Cytotoxicity against human MALME-3M cells assessed as cell growth at 0.01 uM after 48 hrs by sulforhodamine B assay; conditions: read-out: Activity
[18] = system: OVCAR-3; test: Cytotoxicity against human OVCAR-3 cells assessed as cell growth at 1 uM after 48 hrs by sulforhodamine B assay; conditions: OVCAR-3, 48 h, read-out: Activity
[19] = system: SK-MEL-5; test: Cytotoxicity against human SK-MEL-5 cells assessed as cell growth at 0.01 uM after 48 hrs by sulforhodamine B assay; conditions: SK-MEL-5, 48 h, read-out: Activity
[20] = system: SW-620; test: Cytotoxicity against human SW620 cells assessed as cell growth at 10 uM; conditions: read-out: Activity; procedure, shortened: as §1
[21] = system: UACC-62; test: Cytotoxicity against human UACC62 cells assessed as cell growth at 100 nM after 48 hrs by sulforhodamine B assay; conditions: UACC-62, 48 h, read-out: Activity
[22] = system: DU-145; test: Cytotoxicity against human DU145 cells assessed as cell growth at 10 uM after 48 hrs by sulforhodamine B assay; conditions: DU-145, 48 h, read-out: Activity
[23] = Cytotoxicity against human Hs 578T cells assessed as cell growth at 100 nM after 48 hrs by sulforhodamine B assay; conditions: read-out: Activity
[24] = system: BT-549; test: Growth inhibition of human BT549 cells after 48 hrs by sulforhodamine B assay; conditions: BT-549, 48 h; for CC50: read-out: LC50 (the source's name); procedure, shortened: as §4
[25] = system: A498; test: Cytotoxicity against human A498 cells assessed as cell growth at 100 nM after 48 hrs by sulforhodamine B assay; conditions: A498, 48 h, read-out: Activity; procedure, shortened: as §2
[26] = system: T47D; test: Cytotoxicity against human T47D cells assessed as cell growth at 0.001 uM after 48 hrs by sulforhodamine B assay; conditions: read-out: Activity
[27] = system: ACHN; test: Cytotoxicity against human ACHN cells assessed as cell growth at 100 nM after 48 hrs by sulforhodamine B assay; conditions: read-out: Activity; procedure, shortened: as §2
[28] = system: U-251; test: Cytotoxicity against human U251 cells assessed as cell growth at 0.01 uM after 48 hrs by sulforhodamine B assay; conditions: U-251, 48 h, read-out: Activity
[29] = system: UACC-257; test: Cytotoxicity against human UACC257 cells assessed as cell growth at 1 uM after 48 hrs by sulforhodamine B assay; conditions: UACC-257, 48 h, read-out: Activity

Row | SMILES | growth at 10 µM [1] [%] | growth at 10 µM [2] [%] | growth at 1 µM [3] [%] | growth at 10 µM [4] [%] | GI50 [5] [µM] | TGI [5] [µM] | CC50 [5] [µM] | growth at 10 µM [6] [%] | growth at 1 µM [7] [%] | GI50 [8] [µM] | TGI [8] [µM] | CC50 [8] [µM] | growth at 0.1 µM [9] [%] | GI50 [10] [µM] | TGI [10] [µM] | CC50 [10] [µM] | growth at 0.001 µM [11] [%] | growth at 0.1 µM [12] [%] | growth at 0.1 µM [13] [%] | growth at 0.001 µM [14] [%] | other results
1 | COc1cc(C)cc(-c2c(-c3ccnc(-c4ccc(N(C)C)cc4)c3)cnn2CC#N)c1 | -49 | 39.8 | 5 | 10 | 0.0359 | > 100 | > 100 | 25.4 | -43 | 0.0608 | 40.9 | > 100 | -16 | 0.27 | > 100 | > 100 | 95 | 6 | -21 | 92 | growth at 0.01 µM [15]: 81%; GI50 [16]: 0.113 µM; TGI [16]: 0.334 µM; growth at 0.01 µM [17]: 34%; growth at 1 µM [18]: 3%; growth at 0.01 µM [19]: 19%; growth at 10 µM [20]: 16.6%; growth at 0.1 µM [21]: 37%; growth at 10 µM [22]: -48%; growth at 0.1 µM [23]: 23%; GI50 [24]: 0.0751 µM; TGI [24]: 0.514 µM; CC50 [24]: > 100 µM; growth at 0.1 µM [25]: 10%; growth at 0.001 µM [26]: 90%; growth at 0.1 µM [27]: 34%; growth at 0.01 µM [28]: 41%; growth at 1 µM [29]: 29%
2 | COc1cc(C)cc(-c2nn(CC#N)cc2-c2ccc(-c3cccc(C(C)=O)c3)nc2)c1 | -25 | 47.8 | 21 | 6 | 3.61 | > 100 | > 100 | 31.4 | 4 | 2.73 | 10.4 | > 100 | 58 | 3.76 | > 100 | > 100 | 106 | 79 | 65 | 99 | growth at 0.01 µM [15]: 99%; GI50 [16]: 1.98 µM; LC50 [16]: > 100 µM; TGI [16]: 4.95 µM; growth at 0.01 µM [17]: 85%; growth at 1 µM [18]: -61%; growth at 0.01 µM [19]: 91%; growth at 10 µM [20]: 24.8%; growth at 0.1 µM [21]: 71%; growth at 10 µM [22]: -48%; growth at 0.1 µM [23]: 61%; GI50 [24]: 2.73 µM; TGI [24]: 15.1 µM; CC50 [24]: > 100 µM; growth at 0.1 µM [25]: 53%; growth at 0.001 µM [26]: 88%; growth at 0.1 µM [27]: 93%; growth at 0.01 µM [28]: 92%; growth at 1 µM [29]: 34%
